Values after ≈ are worked out from the molar mass of the structure shown. Active and inactive are the calls of the source. The rule behind the calls is not given here.
What was measured:
Candida albicans [1] = assay: Antimicrobial activity against Candida albicans ATCC 10231 at 380 ug by Kirby-Bauer disk diffusion test; assay type: functional, organism-based
Outline: (§1)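 Modified Kirby-Bauer disc diffusion on Muller-Hinton agar. Inhibition-zone diameter, disc diameter included, measured with a ruler from under the plate and recorded in mm.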

[2] = Dissolution of the compound in phosphate buffer at pH 6.8 measured over 12 hrs using solid lipid nanoparticle formulation by dialysis bag diffusion method; assay type: physicochemical; details: artificial membrane, pH 6.8, 12 h
Outline: (§2)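 SLNs made by hot emulsification-ultrasonication with Compritol as lipid and 3% Pluronic F68 aqueous phase. Homogenized at 10,000 rpm and 75 °C for 15 min, then probe-sonicated 10 min.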

[3] = Dissolution of the compound in phosphate buffer at pH 6.8 measured within 2 hrs by dialysis bag diffusion method; assay type: physicochemical; details: artificial membrane, pH 6.8, 2 h
Outline: (§3)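 Formula or compound suspension (3 ml) in 12 kDa MWCO dialysis bags, in 500 ml enzyme-free phosphate buffer pH 6.8, 37 °C, 50 rpm. 5 ml samples taken with replacement over 12 h. Cumulative % release determined by UV absorbance against a calibration curve.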

[4] = Permeability of the compound in simulated dialysis membrane at pH 6.8 measured within 6 hrs by Franz diffusion cell-based spectrophotometric method; assay type: ADME, cell membranes; details: artificial membrane, pH 6.8, 6 h
Outline: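 Franz cell with dialysis membrane. 1 ml of SLN formula or compound suspension in the donor chamber; receptor holds phosphate buffer pH 6.8 at 37 °C, magnetically stirred. Receptor sampled with replacement over 6 h; concentration by UV absorbance against a calibration curve.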

[5] = Permeability of the compound in simulated dialysis membrane at pH 6.8 measured within 6 hrs using solid lipid nanoparticle formulation by Franz diffusion cell-based spectrophotometric method; assay type: ADME, cell membranes; details: artificial membrane, pH 6.8, 6 h; outline: as §2
Escherichia coli [6] = assay: Antimicrobial activity against Escherichia coli ATCC 25922 assessed as diameter of inhibition zone at 380 ug by Kirby-Bauer disk diffusion test; assay type: functional; details: read-out: DIZ; outline: as §1
Klebsiella pneumoniae [7] = assay: Antimicrobial activity against Klebsiella pneumoniae ATCC 700603 assessed as diameter of inhibition zone at 380 ug by Kirby-Bauer disk diffusion test; assay type: functional; details: read-out: DIZ; outline: as §1
Proteus mirabilis [8] = assay: Antimicrobial activity against Proteus mirabilis ATCC 14153 assessed as diameter of inhibition zone at 380 ug by Kirby-Bauer disk diffusion test; assay type: functional; details: read-out: DIZ; outline: as §1
Pseudomonas aeruginosa [9] = assay: Antimicrobial activity against Pseudomonas aeruginosa ATCC 27853 assessed as diameter of inhibition zone at 380 ug by Kirby-Bauer disk diffusion test; assay type: functional; details: read-out: DIZ; outline: as §1
Acinetobacter baumannii [10] = assay: Antimicrobial activity against clinical isolate of Acinetobacter baumannii assessed as diameter of inhibition zone at 380 ug by Kirby-Bauer disk diffusion test; assay type: functional; details: read-out: DIZ; outline: as §1
Staphylococcus aureus [11] = assay: Antimicrobial activity against Staphylococcus aureus ATCC 29213 measured after 18 hrs by broth microdilution method; assay type: functional; details: ATCC 29213, 18 h
Outline: (§4)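 Broth microdilution in 96-well plates. Compound stock 10 mg/ml in DMSO, two-fold serial dilutions from final 1024 to 0.5 µg/ml in water plus double-strength nutrient broth. Inoculum from direct colony suspension in saline adjusted to 0.5 McFarland, final 5 × 10⁵ CFU per well, used within 15 min. Positive and negative control rows.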

Escherichia coli [12] = assay: Antimicrobial activity against Escherichia coli ATCC 25922 measured after 18 hrs by broth microdilution method; assay type: functional; details: ATCC 25922, 18 h; outline: as §4
Klebsiella pneumoniae [13] = assay: Antimicrobial activity against Klebsiella pneumoniae ATCC 700603 measured after 18 hrs by broth microdilution method; assay type: functional; details: Klebsiella pneumoniae, 700603, 18 h; outline: as §4
Proteus mirabilis [14] = assay: Antimicrobial activity against Proteus mirabilis ATCC 14153 measured after 18 hrs by broth microdilution method; assay type: functional; details: ATCC 14153, 18 h; outline: as §4
Pseudomonas aeruginosa [15] = assay: Antimicrobial activity against Pseudomonas aeruginosa ATCC 27853 measured after 18 hrs by broth microdilution method; assay type: functional; details: ATCC 27853, 18 h; outline: as §4
Acinetobacter baumannii [16] = assay: Antimicrobial activity against clinical isolate of Acinetobacter baumannii measured after 18 hrs by broth microdilution method; assay type: functional; outline: as §4
Candida albicans [17] = assay: Antimicrobial activity against Candida albicans ATCC 10231 measured after 18 hrs by broth microdilution method; assay type: functional; details: ATCC 10231, 18 h; outline: as §4
Staphylococcus aureus [18] = assay: Antimicrobial activity against Staphylococcus aureus ATCC 29213 measured after 18 hrs using solid lipid nanoparticle formulation by broth microdilution method; assay type: functional; details: ATCC 29213, 18 h; outline: as §4
Escherichia coli [19] = assay: Antimicrobial activity against Escherichia coli ATCC 25922 measured after 18 hrs using solid lipid nanoparticle formulation by broth microdilution method; assay type: functional; details: ATCC 25922, 18 h; outline: as §4
Klebsiella pneumoniae [20] = assay: Antimicrobial activity against Klebsiella pneumoniae ATCC 700603 measured after 18 hrs using solid lipid nanoparticle formulation by broth microdilution method; assay type: functional; details: Klebsiella pneumoniae, 700603, 18 h; outline: as §4
Proteus mirabilis [21] = assay: Antimicrobial activity against Proteus mirabilis ATCC 14153 measured after 18 hrs using solid lipid nanoparticle formulation by broth microdilution method; assay type: functional; details: ATCC 14153, 18 h; outline: as §4
Pseudomonas aeruginosa [22] = assay: Antimicrobial activity against Pseudomonas aeruginosa ATCC 27853 measured after 18 hrs using solid lipid nanoparticle formulation by broth microdilution method; assay type: functional; details: ATCC 27853, 18 h; outline: as §4
Acinetobacter baumannii [23] = assay: Antimicrobial activity against clinical isolate of Acinetobacter baumannii measured after 18 hrs using solid lipid nanoparticle formulation by broth microdilution method; assay type: functional; outline: as §4
Candida albicans [24] = assay: Antimicrobial activity against Candida albicans ATCC 10231 measured after 18 hrs using solid lipid nanoparticle formulation by broth microdilution method; assay type: functional; details: ATCC 10231, 18 h; outline: as §4
[25] = Dissolution of the compound in phosphate buffer at pH 6.8 measured after 2 hrs by dialysis bag diffusion method; assay type: physicochemical; details: artificial membrane, pH 6.8, 2 h; outline: as §3
Staphylococcus aureus [26] = assay: Antimicrobial activity against Staphylococcus aureus ATCC 29213 assessed as diameter of inhibition zone at 380 ug by Kirby-Bauer disk diffusion test; assay type: functional; outline: as §1

C[C@@H]1[C@@H](O)[C@H](O)[C@@H](c2ccccc2)N1C
Activity (Candida albicans [1]): inactive
Activity [2]: 91.2%
Activity [3]: 100%
permeability [4]: 49.8%
permeability [5]: 100%
zone of inhibition at 380 µg/disc (Escherichia coli [6]): 40 mm
zone of inhibition at 380 µg/disc (Klebsiella pneumoniae [7]): 22 mm
zone of inhibition at 380 µg/disc (Proteus mirabilis [8]): 34 mm
zone of inhibition at 380 µg/disc (Pseudomonas aeruginosa [9]): 18 mm
zone of inhibition at 380 µg/disc (Acinetobacter baumannii [10]): 32 mm
MIC (Staphylococcus aureus [11]): 1020 µg/mL (≈ 4940 µM)
MIC (Escherichia coli [12]): 16 µg/mL (≈ 77.2 µM)
MIC (Klebsiella pneumoniae [13]): 1020 µg/mL (≈ 4940 µM)
MIC (Proteus mirabilis [14]): 4 µg/mL (≈ 19.3 µM)
MIC (Pseudomonas aeruginosa [15]): 1020 µg/mL (≈ 4940 µM)
MIC (Acinetobacter baumannii [16]): 128 µg/mL (≈ 618 µM)
MIC (Candida albicans [17]): > 1020 µg/mL
MIC (Staphylococcus aureus [18]): 1020 µg/mL (≈ 4940 µM)
MIC (Escherichia coli [19]): 16 µg/mL (≈ 77.2 µM)
MIC (Klebsiella pneumoniae [20]): > 1020 µg/mL
MIC (Proteus mirabilis [21]): 2 µg/mL (≈ 9.65 µM)
MIC (Pseudomonas aeruginosa [22]): 512 µg/mL (≈ 2470 µM)
MIC (Acinetobacter baumannii [23]): 16 µg/mL (≈ 77.2 µM)
MIC (Candida albicans [24]): > 1020 µg/mL

COc1cc([C@@H]2[C@@H](O)[C@H](O)[C@@H](C)N2C)c(F)c(C)c1OC
Activity (Candida albicans [1]): inactive
Activity [2]: 92.2%
Activity [25]: 78.2%
permeability [4]: 72.9%
permeability [5]: 100%
growth inhibition (GI) (Staphylococcus aureus [26]): Active
MIC (Staphylococcus aureus [11]): 4 µg/mL (≈ 13.4 µM)
MIC (Escherichia coli [12]): 64 µg/mL (≈ 214 µM)
MIC (Klebsiella pneumoniae [13]): 512 µg/mL (≈ 1710 µM)
MIC (Proteus mirabilis [14]): 1020 µg/mL (≈ 3420 µM)
MIC (Pseudomonas aeruginosa [15]): 1020 µg/mL (≈ 3420 µM)
MIC (Acinetobacter baumannii [16]): 512 µg/mL (≈ 1710 µM)
MIC (Candida albicans [17]): > 1020 µg/mL
MIC (Staphylococcus aureus [18]): 4 µg/mL (≈ 13.4 µM)
MIC (Escherichia coli [19]): 16 µg/mL (≈ 53.5 µM)
MIC (Klebsiella pneumoniae [20]): > 1020 µg/mL
MIC (Proteus mirabilis [21]): 128 µg/mL (≈ 428 µM)
MIC (Pseudomonas aeruginosa [22]): > 1020 µg/mL
MIC (Acinetobacter baumannii [23]): 256 µg/mL (≈ 855 µM)
MIC (Candida albicans [24]): > 1020 µg/mL

COCc1ccc([C@@H]2[C@@H](O)[C@H](O)[C@@H](C)N2C)cc1
Activity (Candida albicans [1]): inactive
Activity [2]: 92.1%
Activity [3]: 91.8%
permeability [4]: 62.7%
permeability [5]: 100%
growth inhibition (GI) (Staphylococcus aureus [26]): Active
MIC (Staphylococcus aureus [11]): 2 µg/mL (≈ 7.96 µM)
MIC (Escherichia coli [12]): 8 µg/mL (≈ 31.8 µM)
MIC (Klebsiella pneumoniae [13]): 256 µg/mL (≈ 1020 µM)
MIC (Proteus mirabilis [14]): 16 µg/mL (≈ 63.7 µM)
MIC (Pseudomonas aeruginosa [15]): > 1020 µg/mL
MIC (Acinetobacter baumannii [16]): > 1020 µg/mL
MIC (Candida albicans [17]): > 1020 µg/mL
MIC (Staphylococcus aureus [18]): 2 µg/mL (≈ 7.96 µM)
MIC (Escherichia coli [19]): 8 µg/mL (≈ 31.8 µM)
MIC (Klebsiella pneumoniae [20]): 512 µg/mL (≈ 2040 µM)
MIC (Proteus mirabilis [21]): 8 µg/mL (≈ 31.8 µM)
MIC (Pseudomonas aeruginosa [22]): > 1020 µg/mL
MIC (Acinetobacter baumannii [23]): > 1020 µg/mL
MIC (Candida albicans [24]): > 1020 µg/mL

— ChEMBL document CHEMBL4480414, “Design and total synthesis of (-)-codonopsinine, (-)-codonopsine and codonopsinine analogues by O-(2-oxopyrrolidin-5-yl)trichloroacetimidate as amidoalkylating agent with improved antimicrobial activity via solid lipid nanoparticle formulations” (Bioorg Med Chem, 2019)
